Active and inactive are the calls of the source. The calls are words filed in the database; no cut-off is given here.
Experiments:
[1] = target: T1, Metabotropic glutamate receptor 4 (Homo sapiens, UniProt Q14833); test: (§1) Positive allosteric modulation of human mGlu4 receptor expressed in CHO cells co-expressing Gqi5 assessed as increase in glutamate-induced calcium mobilization preincubated for 142 secs followed by EC20 glutamate addition and subsequent EC80 glutamate addition after 147 secs by Fluo-4-AM dye based fluorescence assay; format: functional, cell-based
T1 sequence (Q14833 whole entry): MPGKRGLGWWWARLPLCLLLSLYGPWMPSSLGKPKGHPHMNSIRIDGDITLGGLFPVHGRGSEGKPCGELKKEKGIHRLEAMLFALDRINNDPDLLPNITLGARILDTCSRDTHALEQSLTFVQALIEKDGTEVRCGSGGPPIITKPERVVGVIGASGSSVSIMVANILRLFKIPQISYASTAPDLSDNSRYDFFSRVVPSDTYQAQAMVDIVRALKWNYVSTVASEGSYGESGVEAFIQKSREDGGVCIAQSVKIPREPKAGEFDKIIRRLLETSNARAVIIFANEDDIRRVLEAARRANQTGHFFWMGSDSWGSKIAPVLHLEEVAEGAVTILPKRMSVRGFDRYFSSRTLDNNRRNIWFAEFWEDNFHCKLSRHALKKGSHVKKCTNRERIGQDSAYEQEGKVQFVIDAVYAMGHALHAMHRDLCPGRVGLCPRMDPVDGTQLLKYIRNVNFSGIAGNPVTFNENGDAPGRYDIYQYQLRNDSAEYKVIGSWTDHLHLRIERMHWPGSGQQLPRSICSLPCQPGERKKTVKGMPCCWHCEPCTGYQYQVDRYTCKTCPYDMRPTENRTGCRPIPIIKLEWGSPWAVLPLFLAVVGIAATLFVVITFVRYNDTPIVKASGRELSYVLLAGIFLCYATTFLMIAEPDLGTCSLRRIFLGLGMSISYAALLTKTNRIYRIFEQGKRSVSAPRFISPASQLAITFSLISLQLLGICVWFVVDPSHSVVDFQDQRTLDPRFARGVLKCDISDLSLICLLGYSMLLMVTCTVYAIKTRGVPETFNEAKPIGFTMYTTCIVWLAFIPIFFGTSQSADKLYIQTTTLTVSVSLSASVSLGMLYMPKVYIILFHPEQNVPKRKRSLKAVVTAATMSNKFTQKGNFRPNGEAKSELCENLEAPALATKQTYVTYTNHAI
In short: (§2)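 CHO cells expressing human mGlu4 and Gqi5, plated at 30,000 cells/well and grown overnight at 37 °C, 5% CO2. Cells were loaded with 1 μM Fluo-4 AM for 45 min at 37 °C in HBSS/20 mM HEPES/2.5 mM probenecid. Compounds were run as 10-point, 1:3 dilution series. After 142 s, EC20 glutamate was added; 147 s later, EC80 glutamate. Fluorescence was normalized to the maximal glutamate response. EC50 and %Glu Max were fitted by four-parameter logistic, with maximum normalized to PHCCC.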

[2] = target: T1, Metabotropic glutamate receptor 4; test: as §1, with “measured” for “subsequent EC80 glutamate addition”, “assay relative to control” for “assay”; format: functional, cell-based; in short: as §2
[3] = target: T2, AhR (read out as CYP1A2 induction) (Homo sapiens, UniProt P35869); test: Activation of AhR (unknown origin) assessed as CYP1A2 induction relative to control; format: ADME
T2 sequence (P35869 whole entry): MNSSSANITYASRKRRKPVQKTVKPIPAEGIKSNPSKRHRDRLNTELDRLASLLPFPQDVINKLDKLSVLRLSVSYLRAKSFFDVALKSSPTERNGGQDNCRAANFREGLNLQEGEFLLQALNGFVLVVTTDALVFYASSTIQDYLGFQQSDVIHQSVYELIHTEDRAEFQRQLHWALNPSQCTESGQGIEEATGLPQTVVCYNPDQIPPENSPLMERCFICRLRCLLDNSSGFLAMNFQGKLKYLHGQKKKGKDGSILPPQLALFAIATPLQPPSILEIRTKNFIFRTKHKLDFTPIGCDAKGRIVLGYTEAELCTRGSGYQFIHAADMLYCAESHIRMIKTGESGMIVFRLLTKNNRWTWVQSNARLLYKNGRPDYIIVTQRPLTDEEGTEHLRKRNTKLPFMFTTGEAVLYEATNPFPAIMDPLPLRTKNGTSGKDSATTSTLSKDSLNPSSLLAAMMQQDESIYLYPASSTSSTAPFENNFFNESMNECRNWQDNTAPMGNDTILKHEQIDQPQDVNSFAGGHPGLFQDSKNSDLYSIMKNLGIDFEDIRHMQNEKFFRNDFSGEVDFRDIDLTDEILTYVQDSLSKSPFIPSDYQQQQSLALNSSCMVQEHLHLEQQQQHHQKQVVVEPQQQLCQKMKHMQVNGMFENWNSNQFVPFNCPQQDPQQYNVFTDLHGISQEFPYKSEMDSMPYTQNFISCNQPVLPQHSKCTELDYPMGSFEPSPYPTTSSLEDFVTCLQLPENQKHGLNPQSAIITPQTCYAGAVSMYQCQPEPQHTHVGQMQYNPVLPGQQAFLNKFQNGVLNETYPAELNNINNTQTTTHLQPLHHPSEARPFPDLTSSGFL

[4] = Intrinsic clearance in human liver microsomes at 1 uM preincubated for 5 mins followed by NADPH addition measured up to 45 mins by LC-MS/MS analysis; format: ADME, Microsome; settings: read-out: CLH
In short: (§3)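 Intrinsic and predicted hepatic clearance derived from liver microsome incubations.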

[5] = Intrinsic clearance in rat liver microsomes at 1 uM preincubated for 5 mins followed by NADPH addition measured up to 45 mins by LC-MS/MS analysis; format: ADME, Microsome; settings: read-out: CLH; in short: as §3
[6] = Fraction unbound in human plasma after 4 hrs by equilibrium dialysis method; format: ADME, cell-free
[7] = Fraction unbound in rat plasma after 4 hrs by equilibrium dialysis method; format: ADME, cell-free
Cytochrome P450 1A2 = target: T3, Cytochrome P450 1A2 (Homo sapiens, UniProt P05177); test: Inhibition of CYP1A2 in human liver microsomes using phenacetin as substrate preincubated for 15 mins followed by substrate addition and measured after 8 mins by LC-MS/MS analysis; format: ADME
T3 sequence (P05177 whole entry): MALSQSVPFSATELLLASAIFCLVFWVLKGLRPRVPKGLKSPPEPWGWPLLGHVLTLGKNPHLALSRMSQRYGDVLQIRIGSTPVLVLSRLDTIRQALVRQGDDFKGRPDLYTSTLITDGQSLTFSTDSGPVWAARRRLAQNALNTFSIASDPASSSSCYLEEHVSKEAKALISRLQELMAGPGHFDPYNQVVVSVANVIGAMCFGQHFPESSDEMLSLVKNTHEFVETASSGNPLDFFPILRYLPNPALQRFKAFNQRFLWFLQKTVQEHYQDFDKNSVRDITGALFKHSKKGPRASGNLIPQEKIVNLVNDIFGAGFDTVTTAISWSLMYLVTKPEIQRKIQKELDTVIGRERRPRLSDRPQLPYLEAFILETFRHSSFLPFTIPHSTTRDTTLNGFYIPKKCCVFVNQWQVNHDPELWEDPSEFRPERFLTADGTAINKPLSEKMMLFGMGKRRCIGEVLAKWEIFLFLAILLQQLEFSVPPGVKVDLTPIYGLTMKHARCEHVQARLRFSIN
In short: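 IC50 for CYP1A2 inhibition determined in human liver microsomes using specific probe substrate-metabolite pairs.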

[8] = target: Metabotropic glutamate receptor 4 (Rattus norvegicus, UniProt P31423); test: (§4) Positive allosteric modulation of rat mGlu4 receptor expressed in HEK cells co-expressing GIRK1/2 assessed as increase in glutamate-induced thallium flux preincubated for 140 secs followed by glutamate addition and measured after 2.5 mins by FluoZin-2-AM dye based fluorescence assay; format: cell-based
Sequence of Metabotropic glutamate receptor 4 (Rattus norvegicus, UniProt P31423) (P31423 whole entry): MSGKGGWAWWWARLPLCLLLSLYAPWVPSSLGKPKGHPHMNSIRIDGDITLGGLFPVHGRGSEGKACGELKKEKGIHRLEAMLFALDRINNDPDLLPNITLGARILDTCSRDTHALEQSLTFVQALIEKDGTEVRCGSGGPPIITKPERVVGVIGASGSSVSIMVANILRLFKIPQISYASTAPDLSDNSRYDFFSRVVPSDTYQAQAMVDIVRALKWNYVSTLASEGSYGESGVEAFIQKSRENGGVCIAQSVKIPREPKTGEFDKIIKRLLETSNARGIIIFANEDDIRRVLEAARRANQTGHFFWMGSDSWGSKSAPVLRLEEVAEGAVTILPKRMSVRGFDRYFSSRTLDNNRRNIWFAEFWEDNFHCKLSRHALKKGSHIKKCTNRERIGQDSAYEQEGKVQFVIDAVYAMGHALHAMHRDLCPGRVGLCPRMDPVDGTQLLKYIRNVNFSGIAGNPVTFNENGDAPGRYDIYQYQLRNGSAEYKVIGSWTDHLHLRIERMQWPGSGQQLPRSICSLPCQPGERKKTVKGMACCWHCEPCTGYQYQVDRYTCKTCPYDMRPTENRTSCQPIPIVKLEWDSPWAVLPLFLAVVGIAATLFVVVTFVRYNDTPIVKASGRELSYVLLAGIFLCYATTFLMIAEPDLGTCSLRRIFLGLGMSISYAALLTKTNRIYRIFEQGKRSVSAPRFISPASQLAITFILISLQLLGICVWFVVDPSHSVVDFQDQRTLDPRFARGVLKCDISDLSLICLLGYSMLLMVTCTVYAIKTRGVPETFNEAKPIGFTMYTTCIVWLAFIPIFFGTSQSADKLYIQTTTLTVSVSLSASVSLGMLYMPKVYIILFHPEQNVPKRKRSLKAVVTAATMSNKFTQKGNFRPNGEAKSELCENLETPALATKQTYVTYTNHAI
In short: (§5)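 HEK cells co-expressing rat mGlu4 and GIRK1/2 were loaded for 1 h at room temperature with FluoZin-2 AM (330 nM final) in HBSS/20 mM HEPES pH 7.4. Compound was incubated 140 s, then thallium buffer with or without agonist was added. Reading continued for 2.5 min at room temperature. Potency was fitted by four-parameter logistic.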

[9] = target: Metabotropic glutamate receptor 4 (Rattus norvegicus) (UniProt P31423); test: as §4, with “assay relative to control” for “assay”; format: cell-based; in short: as §5
Sequence of Metabotropic glutamate receptor 4 (Rattus norvegicus) (P31423 whole entry): as above

[10] = Clearance in rat administered as iv cassette dose; format: ADME, organism-based; settings: in vivo
In short: (§6)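 IV cassette in male Sprague-Dawley rats (~300 g, n = 1 per experiment), cannulated in carotid artery and jugular vein and acclimated about one week. Plasma clearance, Vss, t1/2 and MRT were derived.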

[11] = Volume of distribution at steady state in rat administered as iv cassette dose; format: ADME, organism-based; settings: in vivo, read-out: Vdss; in short: as §6
[12] = MRT in rat administered as iv cassette dose; format: ADME, organism-based; settings: in vivo; in short: as §6
[13] = Half life in rat administered as iv cassette dose; format: ADME, organism-based; settings: in vivo; in short: as §6
[14] = Plasma concentration in rat administered as iv cassette dose; format: ADME, organism-based; settings: in vivo
In short: (§7)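 Cassette dosing in male Sprague-Dawley rats (~300 g, n = 1 per experiment), with carotid artery and jugular vein catheters. Animals acclimated about one week with food and water ad libitum. Plasma (ng/mL) and brain (ng/g) levels were measured and Kp calculated.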

[15] = Drug uptake in rat brain administered as iv cassette dose; format: ADME, organism-based; settings: in vivo; in short: as §7
[16] = Brain to plasma partition coefficient, Kp of the compound in rat administered as iv cassette dose; format: ADME, organism-based; in short: as §7
Rattus norvegicus = test: Reversal of haloperidol-induced catalepsy in Sprague-Dawley rat assessed as decrease in latency to remove forepaws from bar at 10 mg/kg, po administered 30 mins prior to test; format: functional, organism-based
In short: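 Male Sprague-Dawley rats were randomized and given haloperidol 0.75 mg/kg i.p., then 60 min in home cage. Vehicle or compound (10 mg/kg) was given orally 30 min before catalepsy testing, N = 11–12 rats/group. Data analyzed by one-way ANOVA with Dunnett's test versus vehicle + haloperidol.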

Cc1noc2ccc(Nc3n[nH]c4nccnc34)cc12
EC50 [1]: 137 nM | %max [2]: 85.4% | Emax [3]: > 50% | CLint scaled at 1 µM [4]: 114 mL/min/kg | CLint scaled at 1 µM [5]: 3 mL/min/kg | fraction unbound at 4 h [6]: 0.066 | fraction unbound at 4 h [7]: 0.064 | IC50 (Cytochrome P450 1A2): 200 nM | EC50 [8]: 65 nM | %max [9]: 127% | clearance [10]: 24.3 mL/min/kg | Vd [11]: 0.9 L/kg | MRT [12]: 37.2 min | half-life [13]: 28.6 min

c1cnc2c(Nc3ccc4c(C5CCCC5)noc4c3)n[nH]c2n1
EC50 [1]: 514 nM | %max [2]: 85.5% | CLint scaled at 1 µM [4]: 42.3 mL/min/kg | CLint scaled at 1 µM [5]: 281 mL/min/kg | fraction unbound at 4 h [6]: 0.013 | fraction unbound at 4 h [7]: 0.008 | IC50 (Cytochrome P450 1A2): 3000 nM | EC50 [8]: 518 nM | %max [9]: 102% | clearance [10]: 23.2 mL/min/kg | half-life [13]: 45.9 min | Cp [14]: 117 ng/mL | Drug uptake [15]: 145 ng/g | Kp ([16]; brain and plasma, read-out: Kp): 1.2

CN(C(=O)c1nsc2cc(Nc3n[nH]c4cccnc34)ccc12)C1CC(F)(F)C1
EC50 [1]: 68.1 nM | %max [2]: 76.7% | CLint scaled at 1 µM [4]: 298 mL/min/kg | CLint scaled at 1 µM [5]: 2940 mL/min/kg | fraction unbound at 4 h [6]: 0.006 | fraction unbound at 4 h [7]: < 0.001 | Cp [14]: 511 ng/mL | Drug uptake ([15]; BLD = below limit of detection): Bld | Kp ([16]; brain, BLD = below limit of detection): Bld

Cc1noc2c(F)cc(Nc3n[nH]c4ncccc34)cc12
EC50 [1]: 122 nM | %max [2]: 74.7% | Emax [3]: > 50% | CLint scaled at 1 µM [4]: 50.2 mL/min/kg | CLint scaled at 1 µM [5]: 110 mL/min/kg | fraction unbound at 4 h [6]: 0.028 | fraction unbound at 4 h [7]: 0.033 | IC50 (Cytochrome P450 1A2): < 100 nM | EC50 [8]: 169 nM | %max [9]: 114% | clearance [10]: 30.5 mL/min/kg | Vd [11]: 1.2 L/kg | MRT [12]: 38 min | half-life [13]: 34.7 min

O=C(c1nsc2cc(Nc3n[nH]c4cccnc34)ccc12)N1CCC(F)(F)CC1
EC50 [1]: 52.4 nM | %max [2]: 71% | CLint scaled at 1 µM [4]: 54 mL/min/kg | CLint scaled at 1 µM [5]: 393 mL/min/kg | fraction unbound at 4 h [6]: 0.021 | fraction unbound at 4 h [7]: 0.029 | IC50 (Cytochrome P450 1A2): > 30000 nM | EC50 [8]: 139 nM | %max [9]: 103% | Cp [14]: 249 ng/mL | Drug uptake [15]: 35.5 ng/g | Kp ([16]; brain and plasma, read-out: Kp): 0.14

Cc1noc2c(F)cc(Nc3n[nH]c4cccnc34)cc12
EC50 [1]: 274 nM | %max [2]: 77.7% | Emax [3]: > 50% | CLint scaled at 1 µM [4]: 31.1 mL/min/kg | CLint scaled at 1 µM [5]: 66.4 mL/min/kg | fraction unbound at 4 h [6]: 0.029 | fraction unbound at 4 h [7]: 0.05 | IC50 (Cytochrome P450 1A2): < 100 nM | EC50 [8]: 53 nM | %max [9]: 114% | clearance [10]: 81.1 mL/min/kg | Vd [11]: 3.1 L/kg | MRT [12]: 38.4 min | half-life [13]: 31.2 min

O=C(NC1CC(F)(F)C1)c1nsc2cc(Nc3n[nH]c4nccnc34)ccc12
EC50 [1]: 26 nM | %max [2]: 68.1% | CLint scaled at 1 µM [4]: 2.6 mL/min/kg | CLint scaled at 1 µM [5]: 8.3 mL/min/kg | fraction unbound at 4 h [6]: 0.004 | fraction unbound at 4 h [7]: 0.007 | IC50 (Cytochrome P450 1A2): > 30000 nM | EC50 [8]: 82.2 nM | %max [9]: 86.6% | Cp [14]: 690 ng/mL | Drug uptake [15]: 55.6 ng/g | Kp ([16]; brain and plasma, read-out: Kp): 0.08

Fc1ccc(Nc2n[nH]c3cccnc23)cc1Cl
Activity (Rattus norvegicus): Active

Cc1noc2ccc(Nc3n[nH]c4ncccc34)cc12
EC50 [1]: 227 nM | %max [2]: 81.9% | Emax [3]: > 50% | CLint scaled at 1 µM [4]: 81.4 mL/min/kg | CLint scaled at 1 µM [5]: 30.1 mL/min/kg | fraction unbound at 4 h [6]: 0.066 | fraction unbound at 4 h [7]: 0.079 | IC50 (Cytochrome P450 1A2): 700 nM | EC50 [8]: 209 nM | %max [9]: 108% | clearance [10]: 38 mL/min/kg | Vd [11]: 2.5 L/kg | MRT [12]: 60.6 min | half-life [13]: 107 min

Cc1noc2ccc(Nc3n[nH]c4cc(F)cnc34)cc12
EC50 [1]: 1570 nM | %max [2]: 80.6% | Emax [3]: > 50% | CLint scaled at 1 µM [4]: 24.2 mL/min/kg | CLint scaled at 1 µM [5]: 33.4 mL/min/kg | fraction unbound at 4 h [6]: 0.054 | fraction unbound at 4 h [7]: 0.076 | IC50 (Cytochrome P450 1A2): < 100 nM | EC50 [8]: 123 nM | %max [9]: 111% | clearance [10]: 64.6 mL/min/kg | Vd [11]: 2 L/kg | MRT [12]: 31.6 min | half-life [13]: 54.8 min

Source: ChEMBL document CHEMBL4308847, “Discovery, Structure-Activity Relationship, and Biological Characterization of a Novel Series of 6-((1 H-Pyrazolo[4,3- b]pyridin-3-yl)amino)-benzo[ d]isothiazole-3-carboxamides as Positive Allosteric Modulators of the Metabotropic Glutamate Receptor 4 (mGlu4)” (J Med Chem, 2018)
